High-throughput results as filed in PubChem BioAssay.
Shown are actives, neighbours in structure and some others; about 3.7% of the full set was active somewhere.
EP2 mod = modulators of human EP2 prostaglandin E2 receptor | EP2-expressing cells, cAMP HTRF FRET, PGE2 co-stimulation | induction, % at 25 µM | 260,000 compounds, 0.83% hits | P43116;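 active = compounds whose cAMP rise, as percent of the full-agonist control response, exceeds 60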;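 note: rat C6 glioma line stably carrying human EP2 under a CMV promoter; the protocol text gives 20 µM as final concentration; 100% = response of wells given 1 µM PGE2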
GPR7 antagonist = blocks human GPR7 receptor signaling; P48145; GPR7-expressing cells, fluorescence antagonist assay; inhibition, % at 4.4 µM; 290,000 compounds, 1.1% hits; AID 1861; in the data active = inhibition above about 16%, passing the limit was not always enough;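 note: cells stimulated with the agonist NPW; 0% = agonist with vehicle and 100% = vehicle without agonist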
OX1R antag-1 = antagonists of human orexin 1 receptor (OX1R) | O43613 | inhibition, % at 6.6 µM | 330,000 compounds, 1.8% hits | OX1R-expressing cells, FRET antagonist read-out; in the data active = inhibition mostly above about 38%, no sharp cut-off; inactive = mostly below about 40%;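 note: 0% = agonist challenge alone and 100% = reference antagonist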
Target sequence (O43613 whole entry, looked up): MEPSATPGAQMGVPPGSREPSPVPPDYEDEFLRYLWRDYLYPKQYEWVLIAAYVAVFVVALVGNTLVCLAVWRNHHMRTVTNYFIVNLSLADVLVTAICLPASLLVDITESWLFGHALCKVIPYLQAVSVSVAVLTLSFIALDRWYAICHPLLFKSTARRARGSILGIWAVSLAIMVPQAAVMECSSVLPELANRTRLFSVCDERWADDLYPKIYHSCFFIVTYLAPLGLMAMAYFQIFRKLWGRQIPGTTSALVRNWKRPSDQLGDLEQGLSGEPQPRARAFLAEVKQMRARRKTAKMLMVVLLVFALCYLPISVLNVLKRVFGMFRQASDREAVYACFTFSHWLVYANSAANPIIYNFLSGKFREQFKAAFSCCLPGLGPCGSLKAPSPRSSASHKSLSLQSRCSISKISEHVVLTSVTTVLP
CHO parental Ca = counter-screen: ATP calcium response change in parental CHO cells; inhibition, % at 5.6 µM; parental CHO-K1, ATP-induced calcium, Fluo-8 fluorescence; 330,000 compounds, 0.63% hits;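 active = inhibition above that plate's mean sample inhibition plus 3 SD, cut at about 26% in these data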;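 note: 0% = ATP-challenged DMSO wells and 100% = DMSO wells without ATP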
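Test system: parental CHO cells; detection: calcium-sensitive Fluo-8 fluorescence; evaluation: percent inhibition of calcium signal; also added: ATP as calcium-mobilizing challenge; repeats: one well per compound; control set: ATP-challenged DMSO wells low, unchallenged DMSO wells high; compound: single nominal dose of 5.6 µM per compound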
OX1R antag-2 = human HCRTR1 antagonism. O43613. CHO/OX1R cells, Fluo-8 calcium fluorescence, orexin A. inhibition, % at 5 µM. 330,000 compounds, 0.43% hits. AID 434989;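 active = inhibition above its plate's threshold, mean inhibition of all tested compounds on the plate plus 3 SD, cut at about 37% in these data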;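 note: 0% = orexin A challenge wells and 100% = SB-334867-A antagonist wells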
PGE2 EP2 inh = inhibitors of human EP2 prostaglandin E2 receptor. C6 glioma cells expressing human EP2, cAMP TR-FRET; cells stimulated with saturating PGE2. P43116. inhibition, % at 25 µM. 260,000 compounds, 0.52% hits;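 active = percent inhibition above 40 after rounding to a whole number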;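 note: rat C6 glioma host cells with rolipram phosphodiesterase inhibitor present; the protocol text gives 20 µM as final concentration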
OX1R Fluo8 conf = OX1R (human) antagonism, confirmed; shares compounds with OX1R antag-2; CHO/OX1R cells, orexin A calcium Fluo-8 fluorescence; inhibition, % at 5 µM; 1,100 compounds, 38% hits; AID 492963; in the data active = inhibition above about 29%;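 note: 0% = agonist challenge alone and 100% = reference antagonist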
CHO Ca counter = counter-screen for OX1R antagonists: effect in parental CHO cells | shares compounds with OX1R antag-2 | parental CHO-K1, ATP-induced calcium, Fluo-8 fluorescence | inhibition, % at 5.6 µM | 1,100 compounds, 9.3% hits | AID 492965;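 active = inhibition above a per-plate limit, the mean inhibition of that plate's test compounds plus 3 SD, cut at about 25% in these data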;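 note: 0% = ATP challenge with DMSO and 100% = DMSO without ATP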
Numbers without * were called inactive; x = no result shown.

SMILES	EP2 mod	GPR7 antagonist	OX1R antag-1	CHO parental Ca	OX1R antag-2	PGE2 EP2 inh	OX1R Fluo8 conf	CHO Ca counter
O=C(N/N=C/c1ccco1)c1cc(-c2ccc3ccccc3c2)n[nH]1	-55	-6	42	-1	44*	x	5	-3
O=C(CSc1nc2c(cnn2-c2ccccc2)c(=O)[nH]1)NC1CCS(=O)(=O)C1 (stereo unspecified)	-7	4	9	-2	-13	5	x	x
Cc1nn(C)c(C)c1NC(=O)c1ccc(Cl)cc1	15	1	10	-8	-3	8	x	x
COC(=O)c1ccc(NC(=S)NNC(=O)c2ccccc2)cc1	-28	5	7	-10	28	13	4	7
O=C(COC(=O)COc1ccccc1)NCc1ccccc1	39	-10	11	6	-2	11	x	x
CCn1c(=O)c(C(=O)Nc2cccc(Cl)c2)c(O)c2ccccc21	8	x	x	x	x	9	x	x
CC1CCCCC1NC(=O)CCS(=O)(=O)c1ccc(Cl)cc1 (stereo unspecified)	x	x	3	-9	-20	x	x	x
Cc1coc2cc3oc(=O)ccc3cc12	x	14	5	-1	106*	x	2	18
CCOC(=O)NC(c1ccc(C(C)C)cc1)C(Cl)(Cl)Cl (stereo unspecified)	24	-10	54	-4	42*	-1	10	-2
COc1cc(CN2CC(=O)N(c3ccccc3Cl)C2=S)cc(OC)c1OC	x	-15	39	1	39	x	68*	1
Cc1sc(NC(=O)CN2CCOCC2)nc1-c1ccc2c(c1)CCN2S(=O)(=O)c1ccccc1	-22	6	20	22	42	25	18	28*
Cc1ccc2c(CSc3nnc(C4CC4)n3N)cc(=O)oc2c1	16	13	21	-7	-6	4	x	x
CN(C)c1ccc(/C=C/C=C2/SC(=S)N(c3ccccc3)C2=O)cc1	-10	-7	9	27	36	24	57*	60*
O=C(Cn1c(=O)n(CCc2c[nH]c3ccccc23)c(=O)c2cccnc21)Nc1ccccc1F	17	-5	20	13	-3	7	x	x
Cc1ccc(-c2cc3nc(-c4ccccc4)cc(N4CCC5(CC4)OCCO5)n3n2)cc1	31	-14	40	12	39	7	36*	-10
O=C1OC(/C=C/c2ccccc2)=NC/1=C\c1cccnc1	-55	-6	23	6	50*	12	4	1
CCC(c1nnnn1C1CCCCC1)N(Cc1cc2ccc(OC)cc2[nH]c1=O)C1CCCC1 (stereo unspecified)	34	x	x	x	x	9	x	x
CCCc1c(O)c2ccccc2[nH]c1=O	9	-12	12	30	-4	9	x	x
O=C(c1ccccn1)N(CC1CCCO1)C1(C(=O)NC2CCCCC2)CCCCC1 (stereo unspecified)	-3	6	9	-8	-18	13	x	x
COCCN=c1scc(-c2cc(OC)ccc2OC)n1/N=C/c1c[nH]c2ccccc12	-47	8	42	0	31	6	35*	-10
CC(=O)CCc1oc2ccc(C)cc2c1Cc1ccccc1	x	-8	-7	-18	-29	x	x	x
COC(=O)c1ccc(NC(=O)c2ccc3nccnc3c2)cc1	x	-6	39	-15	-10	x	x	x
CCN1CCN(C/C(C)=C/c2ccccc2)CC1	x	-14	x	x	x	x	x	x
O=C(O)c1ccccc1SCc1cn2cc(Cl)ccc2n1	12	-19	1	1	2	9	x	x
COc1ccccc1-c1cc(-c2ccc(C)o2)nc(N)c1C#N	24	x	x	x	x	10	x	x
SMILES	EP2 mod	GPR7 antagonist	OX1R antag-1	CHO parental Ca	OX1R antag-2	PGE2 EP2 inh	OX1R Fluo8 conf	CHO Ca counter
C=CCn1c(SCC(=O)C(C)(C)C)nnc1-c1ccccn1	16	-11	7	-1	0	6	x	x
NC(=O)COC(=O)/C=C/c1ccccc1[N+](=O)[O-]	-6	-3	54	-13	-1	10	x	x
C=CCn1c(SCC(=O)Nc2sccc2C(N)=O)nc2ccc(Cl)cc2c1=O	-44	2	46	9	53*	23	16	8
CC(C)C(=O)N1CCN(c2ccc(NC(=O)COc3ccccc3[N+](=O)[O-])cc2)CC1	-34	-22	51	8	28	44*	27	4
CN1CCN(NC(=O)C2CC2)CC1	-2	-3	-3	1	6	1	x	x
NC(=O)CC[C@@H]1NC(=O)[C@H](CO)NC(=O)c2cc([N+](=O)[O-])cc(I)c2NCC[C@@H](C(N)=O)NC(=O)[C@H](Cc2ccc(O)cc2)NC1=O	-3	-8	14	2	14	x	x	x
C/C(=N\OCC(=O)Nn1c(C)nc2ccccc2c1=O)c1ccccc1	13	-11	3	-7	6	6	x	x
Cc1ncc(C23CC4CC(CC(C4)C2)C3)[nH]1	4	-7	3	-4	-3	x	x	x
COC(=O)c1c(C)oc2ccc(N(C(=O)c3ccncc3)S(=O)(=O)c3ccc(C)cc3)cc12	-10	7	32	17	39*	18	12	13
CC1(C)C2CCC1(CS(=O)(=O)N1CCC(C(N)=O)CC1)C(=O)C2 (stereo unspecified)	x	-4	13	-5	-9	x	x	x
COC(=O)/N=C(/Cc1ccc(OC)cc1)c1ccc(OC)cc1	x	1	13	6	-5	x	x	x
CCOc1cccc(-c2c(C(=O)N/N=C/c3c(F)cccc3Cl)nnn2-c2nonc2N)c1	x	3	17	-2	34	x	35*	-1
CC1(C)N=C(N)N=C(N)N1c1cccc(CN)c1	22	-5	13	10	-8	4	x	x
O=C(Cc1ccccc1)n1nc(-c2ccco2)nc1SCc1ccccc1	4	3	8	-4	40*	9	5	-1
COc1ccc(CN(C)Cc2cc(=O)oc3cc(C)c(C(C)C)cc23)cc1OC	x	2	29	-20	-32	x	x	x
COc1ccc(C(=O)NNC(=O)CSc2nnnn2-c2cc(OC)cc(OC)c2)cc1	x	-4	14	-13	-14	x	x	x
COCCN=c1scc(-c2cccs2)n1/N=C(\C)c1ccco1	-72	-7	19	-20	-29	10	x	x
CCCCOc1ccc(S(=O)(=O)Nc2cc(OC)ccc2OC)cc1	-30	10	15	17	51*	8	3	5
O=C(NC(Cc1ccccc1)C(=O)O)/C(=C\c1cccc([N+](=O)[O-])c1)NC(=O)c1ccco1 (stereo unspecified)	x	-26	38	-5	0	x	x	x
